# Measured values as given in ChEMBL document CHEMBL3259602, “Thiaflavan scavenges radicals and inhibits DNA oxidation: a story from the ferrocene modification” (Eur J Med Chem, 2014).
# Activity calls are given as the source filed them. The rule behind the calls is not given here.
# Assays:
# [1] = Antioxidant activity assessed as ABTS radical scavenging activity after 16 hrs by spectrophotometric analysis; assay type: functional
# Summary of the method: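 Radical cation pre-formed over 16 h, then diluted in ethanol to about 0.70 absorbance at 734 nm. Compound in DMSO (0.1 mL) was added to 1.9 mL of radical solution at 7.5 μM final. Absorbance decay was recorded at 25 °C. The rate constant k was derived from the initial rate (t = 0).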
# [2] = Antioxidant activity assessed as inhibition of AAPH-induced oxidation of DNA at 200 uM by spectrophotometric analysis; assay type: functional
# [3] = Antioxidant activity assessed as inhibition of AAPH-induced oxidation of DNA measured as TBARS formation by spectrophotometric analysis; assay type: functional
# Summary of the method: (§1)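 DNA sodium salt (2.0 mg/mL) with 40 mM AAPH in phosphate buffer (8.1 mM Na2HPO4, 1.9 mM NaH2PO4, 10.0 mM EDTA), with various compound concentrations in DMSO; DMSO-only blank. Samples were heated at 37 °C. TBARS was read at 535 nm. The inhibition period was taken at the crossing of tangents, then plotted against concentration.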
# [4] = test system: Radical scavenging activity; assay: Antioxidant activity assessed as DPPH radical scavenging activity by spectrophotometric analysis; assay type: functional
# Summary of the method: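 DPPH in ethanol (about 1.00 absorbance at 517 nm). Compound in DMSO (0.1 mL) was added to 1.9 mL of radical solution at 37.5 or 75.0 μM final, depending on compound. Absorbance decay was followed at 25 °C. The rate constant k was calculated from the initial reaction rate at t = 0.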
# [5] = Antioxidant activity assessed as galvinoxyl radical scavenging activity by spectrophotometric analysis; assay type: functional
# Summary of the method: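 Galvinoxyl in ethanol, absorbance about 1.00 at 428 nm. Compound in DMSO (0.1 mL) was added to 1.9 mL of radical solution at 7.5 or 75.0 μM final, depending on compound. Absorbance decay was recorded at 25 °C. The rate constant k was derived from the initial rate at t = 0.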
# [6] = Antioxidant activity assessed as inhibition of AAPH-induced oxidation of DNA by spectrophotometric analysis; assay type: functional; summary of the method: as §1
# [7] = Antioxidant activity assessed as inhibition of AAPH-induced oxidation of DNA at 100 uM by spectrophotometric analysis; assay type: functional
# Summary of the method: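 Oxidation of 2.0 mg/mL DNA by 40 mM AAPH in phosphate/EDTA buffer at 37 °C, with compound at 100 μM (DMSO vehicle; DMSO-only control). TBARS was monitored at 535 nm (ε 1.56 × 10^5 M⁻¹ cm⁻¹), and its formation rate d[TBARS]/dt was expressed in nM min⁻¹.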
# [8] = Antioxidant activity assessed as inhibition of AAPH-induced oxidation of DNA at 100 uM by spectrophotometric analysis
SMILES,K [1],Activity [2],Activity [3],K [4],K [5],Activity [6],Activity [7],Activity [8]
COc1ccc2c(c1)SCC(c1ccc(O)cc1)O2 (stereo unspecified),0.202 ×10³ /M/s,Active,4.2 nM/min,–,–,–,–,–
Oc1ccc2c(c1)SCC(c1ccc(O)c(O)c1)O2 (stereo unspecified),11.7 ×10³ /M/s,–,–,1.18 ×10³ /M/s,0.52 ×10³ /M/s,Active,–,–
COc1ccc2c(c1)SCC(c1ccc(O)c(O)c1)O2 (stereo unspecified),390 ×10³ /M/s,–,–,2.2 ×10³ /M/s,2.54 ×10³ /M/s,Active,–,–
COc1ccc2c(c1)OC(c1ccc(O)cc1)CS2 (stereo unspecified),0.168 ×10³ /M/s,–,–,–,–,Active,–,–
Oc1ccc2c(c1)OC(c1ccc(O)c(O)c1)CS2 (stereo unspecified),16.7 ×10³ /M/s,–,–,1.61 ×10³ /M/s,0.57 ×10³ /M/s,Active,–,–
Oc1ccc(C2CSc3cc(O)ccc3O2)cc1 (stereo unspecified),8.92 ×10³ /M/s,–,–,0.043 ×10³ /M/s,0.025 ×10³ /M/s,Active,–,–
Cc1c(C)c2c(c(C)c1O)CCC(C)(C(=O)O)O2 (stereo unspecified),29.2 ×10³ /M/s,–,–,0.353 ×10³ /M/s,1.7 ×10³ /M/s,–,–,–
COc1ccc2c(c1)SC=C(c1ccc(O)cc1)O2,8.14 ×10³ /M/s,Active,5.8 nM/min,0.031 ×10³ /M/s,–,–,–,–
Oc1ccc(C2CSc3ccc(O)cc3O2)cc1 (stereo unspecified),10.8 ×10³ /M/s,–,4.1 nM/min,0.069 ×10³ /M/s,0.034 ×10³ /M/s,–,Active,Active
Oc1ccc2c(c1)SC=C(c1ccccc1)O2,4.89 ×10³ /M/s,Active,5.2 nM/min,0.0071 ×10³ /M/s,–,–,–,–
Oc1ccccc1O,2.58 ×10³ /M/s,–,–,1.3 ×10³ /M/s,1.78 ×10³ /M/s,–,–,–
